Results reported in PubChem BioAssay AID617 (SRMLSC, 2007).

Each molecule was assayed on E. coli BW25113 ΔtolC growth inhibition, OD615 (assay: E. coli ΔtolC antibacterial growth inhibition – strain BW25113 ΔtolC::kan, dose response (AID 617)).
In short: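 System – E. coli BW25113 ΔtolC::kan bacteria · Input – inoculum from 1:1000-diluted 1.5 h subculture · Buffer or medium – LB plus kanamycin · Compound – serial dilution series of compound · Timing – bacterial growth with compound for 20 h, 37 °C · Measured by – OD615 · Read-out basis – growth-inhibition IC50 from four-parameter logistic curve, bounds set to 0% and 100% · Benchmarks – chloramphenicol 30 µM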

| SMILES | IC50 |
| --- | --- |
| CCOC(=O)c1cc2c(ccn2C)n1Cc1ccccc1C | 27.3 µM |
| CCCCNC(=O)c1sc(=S)n2c1[nH]c(=O)c1ccccc12 | 0.54 µM |
| O=S(=O)(Nc1cccc2cccnc12)c1ccc(S(=O)(=O)N2CCCC2)cc1 | 15.3 µM |
| CCSc1oc(-c2ccccc2)nc1S(=O)(=O)c1ccccc1 | 11.1 µM |
| COc1ccc(OCC(O)CNc2ccc(Br)cc2)cc1 (configuration not stated) | 12.7 µM |
| O=C(Nc1nnc(-c2cccs2)o1)c1cccc(Oc2ccccc2)c1 | 0.17 µM |
| CCOC(=O)c1c(C)[nH]c(C)c1C(=O)Cn1nnc(-c2ccccc2C)n1 | 5.44 µM |
| CCOC(=O)CCSc1nc2c(c(C(F)(F)F)c1C#N)CCC2 | 13.9 µM |
| Cn1c(=O)c2c(nc(N3CCCCCC3)n2Cc2cccc3ccccc23)n(C)c1=O | 7.33 µM |
| CN1CCN(c2c(F)cc3c(=O)c(C(=O)O)cn4c3c2SCC4)CC1 | 0.91 µM |
| N#C/C(=C\C1CC=CCC1)c1nc2ccccc2[nH]1 (configuration not stated) | 36.9 µM |
| O=C(c1cccc(COc2ccc(Cl)cc2Cl)c1)N1CCN(c2ccccn2)CC1 | 3.82 µM |
| C/C(O)=c1/ccc2cccc3nc(C)nc1c23 | 26 µM |
| Oc1c(CN2CCCCC2)cc(COCc2ccccc2)c2cccnc12 | 13.2 µM |
| Cc1ccc(C2CC(c3cccc(Br)c3)Nc3nnnn32)cc1 (configuration not stated) | 13 µM |
| O=C(c1ccc(Cl)c(Cl)c1)N(Cc1ccco1)c1ccc(O)cc1 | 3.7 µM |
| CC1CCCCN1C(=O)CSc1nc(C2CC2)nc2c1cnn2-c1ccccc1 (configuration not stated) | 12.3 µM |
| c1ccc(CC2CCN(c3nnnn3-c3ccccc3)CC2)cc1 | 9.95 µM |
| CCCN(CCC)C(=O)CSc1nc2ccccc2c(=O)n1C1CCCC1 | 14.2 µM |

| SMILES | IC50 |
| --- | --- |
| Cc1cccc(N2CCN(C(=O)c3cn(C)c(=O)c4c3c3ccccc3n4C)CC2)c1C | 16 µM |
| CCCCCCOC(=O)C(C#N)c1nc2ccccc2nc1N1CCN(C)CC1 (configuration not stated) | 12.9 µM |
| O=C(Nc1ccc(Cl)c(Cl)c1)OCc1cccnc1 | 13.8 µM |
| Cc1ccccc1-c1nc(CN2CCC(C(=O)NCCC3=CCCCC3)CC2)c(C)o1 | 13.9 µM |
| O=C(Nc1ccc(S(=O)(=O)N2CCCc3ccccc32)cc1)C1CCCO1 (configuration not stated) | 19.6 µM |
| COc1ccc(C)cc1NC(=O)CSc1nnc(COc2ccccc2)n1Cc1ccco1 | 22 µM |
| N#Cc1c(N)oc(-c2ccc3c(c2)OCO3)c1-c1ccc2c(c1)OCO2 | 49.9 µM |
| CCCCc1ccc(C2C(C#N)=C(N)SC(N)=C2C#N)s1 | 13.8 µM |
| Cc1cccc2cc(CN(Cc3ccco3)C(=O)NC3CCCCC3)c(=O)[nH]c12 | 14.9 µM |
| O=C(Nc1ccc(Br)c(Cl)c1)c1ccco1 | 8.74 µM |
| COC(=O)c1c(C)oc2ccc(OC(=O)c3cccs3)cc12 | 9.49 µM |
| CC(C)Cc1cc(C(=O)Nc2cc(Br)ccc2O)no1 | 5.72 µM |
| CCCCCOC(=O)c1ccc(NC(=O)c2ccco2)cc1 | 6.52 µM |
| N/C(=N/O)c1nc(N2CCCC2)nc(N(c2ccccc2)c2ccccc2)n1 | 10.9 µM |
| CN(C)c1ccc(-c2nn3c(-c4ccncc4)nnc3s2)cc1 | 13.6 µM |
| c1coc(CN(Cc2cccs2)Cc2nnnn2C2CCCCC2)c1 | 19.6 µM |
| CCn1c(SC)nnc1-c1sc2cc(Cl)ccc2c1Cl | 11.6 µM |
| COc1ccccc1-c1cc(C(=O)N2CCN(c3ccccc3OC)CC2)no1 | 17.9 µM |
| O=C(CSc1nc2nc(-c3cccs3)cc(C(F)(F)F)c2c(=O)[nH]1)NCc1ccco1 | 5.53 µM |

| SMILES | IC50 |
| --- | --- |
| Clc1ccc(C(c2nnnn2C2CCCCC2)N(Cc2cccnc2)Cc2ccco2)cc1 (configuration not stated) | 14.8 µM |
| CC1=C(C#N)c2nc(N)c(C#N)c(C)c2/C1=C\c1ccccc1 | 3.05 µM |
| CCCCOc1ccc(S(=O)(=O)Nc2cc(OC)ccc2OC)cc1 | 16.8 µM |
| Cc1cccc(N2CC(c3nc4ccccc4n3C)CC2=O)c1C (configuration not stated) | 4.93 µM |
| CC1CN(c2oc(COc3ccc(Cl)cc3Cl)nc2C#N)CC(C)O1 (configuration not stated) | 10.3 µM |
| CCN(CC)c1ccc(C(=O)n2cnc3ccccc32)cc1 | 15 µM |
| O=C(CSc1ncc(-c2ccc(F)cc2)n1Cc1ccco1)Nc1ccc2c(c1)OCO2 | 7.29 µM |
| Cc1cc(C2N=C(N)Nc3nc4ccccc4n32)c(C)n1-c1ccccc1Cl (configuration not stated) | 6.74 µM |
| Cc1cccc2cc(C(c3nnnn3CC3CCCO3)N3CCc4ccccc4C3)c(=O)[nH]c12 (configuration not stated) | 35.4 µM |
| Cc1cc(C(=O)OCc2nc3ccccc3s2)c(C)o1 | 32.6 µM |
| CCCc1cc(-c2[nH]ncc2-c2ccc3c(c2)OCCCO3)c(O)cc1O | 5.48 µM |
| COC(=O)c1c(NC(=O)CCc2ccc(C)o2)sc(C)c1C | 26.8 µM |
| N#Cc1nc(Cc2ccccc2)oc1NCCc1ccccc1 | 8.5 µM |
| COc1ccccc1OCCSc1nnnn1-c1ccc(C)cc1 | 18.9 µM |
| CC1=C(C(=O)OC2CCCC2)C(c2ccc(C)o2)C2=C(CC(c3cccs3)CC2=O)N1 (configuration not stated) | 11.2 µM |
| CCc1nc(N2CCCCC2)c2oc3ccccc3c2n1 | 16.2 µM |
| COc1ccc2nc(NC(=O)CSc3nnnn3C3CCCCC3)sc2c1 | 63.6 µM |
| C=CCn1c(SCC(O)Cn2c3ccccc3c3ccccc32)nnc1-c1ccco1 (configuration not stated) | 21.6 µM |
| Oc1ccccc1-c1cc(-c2ccc3c(c2)OCCO3)n[nH]1 | 8.15 µM |
